# Data taken from ChEMBL document CHEMBL1148817, “Synthesis and radioligand binding studies of bis-isoquinolinium derivatives as small conductance Ca(2+)-activated K(+) channel blockers” (J Med Chem, 2007).
# Target: T1, Small conductance calcium-activated potassium channel (Rattus norvegicus, UniProt P70604+P70606+P70605)
# Assay: Displacement of [125I]apamin from SK channel in Wistar rat cortex
# Procedure, shortened: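 Rat cortex synaptosomes (0.2 mg protein/mL) incubated 1 h at 0 °C with 10 pM 125I-apamin and eight drug concentrations (10-4.5 to 10^-8 M) in 10 mM Tris-HCl pH 7.5, 5.4 mM KCl, 0.1% BSA. Nonspecific binding defined with 0.1 µM unlabeled apamin. Filtration on PEI-coated GF/C filters, scintillation counting, curve fitting.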
row,SMILES,Ki [nM]
1,C[n+]1ccc2ccccc2c1CCCCc1c2ccccc2cc[n+]1C.[I-].[I-],1962
2,COc1cc2cc[n+](C)c(CCCCc3c4cc(OC)c(OC)cc4cc[n+]3C)c2cc1OC.[I-].[I-],164
3,C[n+]1ccc2ccccc2c1Cc1cccc(Cc2c3ccccc3cc[n+]2C)c1.[I-].[I-],132
4,COc1cc2cc[n+](C)c(Cc3ccccc3Cc3c4cc(OC)c(OC)cc4cc[n+]3C)c2cc1OC.[I-].[I-],33
5,C[n+]1ccc2ccccc2c1CCCCCc1c2ccccc2cc[n+]1C.[I-].[I-],1465
6,COc1cc2cc[n+](C)c(Cc3cccc(Cc4c5c(OC)c(OC)c(OC)cc5cc[n+]4C)c3)c2c(OC)c1OC.[I-].[I-],23
7,C[n+]1ccc2ccccc2c1Cc1ccc(Cc2c3ccccc3cc[n+]2C)cc1.[I-].[I-],1103
8,COc1cc2cc[n+](C)c(CCCc3c4c(OC)c(OC)c(OC)cc4cc[n+]3C)c2c(OC)c1OC.[I-].[I-],90

# Now from value to compound:
row,Ki [nM],SMILES
1,196,COc1cc2cc[n+](C)c(CCCc3c4cc(OC)c(OC)cc4cc[n+]3C)c2cc1OC.[I-].[I-]
2,1687,C[n+]1ccc2ccccc2c1CCCc1c2ccccc2cc[n+]1C.[I-].[I-]
3,106,COc1cc2cc[n+](C)c(Cc3cccc(Cc4c5cc(OC)c(OC)cc5cc[n+]4C)c3)c2cc1OC.[I-].[I-]
4,280,COc1cc2cc[n+](C)c(Cc3ccc(Cc4c5c(OC)c(OC)c(OC)cc5cc[n+]4C)cc3)c2c(OC)c1OC.[I-].[I-]
5,438,C[n+]1ccc2ccccc2c1Cc1ccccc1Cc1c2ccccc2cc[n+]1C.[I-].[I-]
6,35,COc1cc2cc[n+](C)c(Cc3ccccc3Cc3c4c(OC)c(OC)c(OC)cc4cc[n+]3C)c2c(OC)c1OC.[I-].[I-]
7,221,Cc1cc(N)c2ccccc2[n+]1CCCCCCCCCC[n+]1c(C)cc(N)c2ccccc21.[Cl-].[Cl-] [DEQUALINIUM CHLORIDE]
8,42,COc1cc2cc[n+](C)c(CCCCc3c4c(OC)c(OC)c(OC)cc4cc[n+]3C)c2c(OC)c1OC.[I-].[I-]
9,163,COc1cc2cc[n+](C)c(Cc3ccc(Cc4c5cc(OC)c(OC)cc5cc[n+]4C)cc3)c2cc1OC.[I-].[I-]
10,150,COc1cc2cc[n+](C)c(CCCCCc3c4cc(OC)c(OC)cc4cc[n+]3C)c2cc1OC.[I-].[I-]

# Target: Small conductance calcium-activated potassium channel (Rattus norvegicus) (UniProt P70604+P70606+P70605)
# Assay: Displacement of [125I]apamin from SK channel in Wistar rat cortex at 10 uM
row,SMILES,Activity [%]
1,C[n+]1ccc2ccccc2c1CCCCc1c2ccccc2cc[n+]1C.[I-].[I-],> 58
2,COc1cc2cc[n+](C)c(CCCCc3c4cc(OC)c(OC)cc4cc[n+]3C)c2cc1OC.[I-].[I-],> 58
3,C[n+]1ccc2ccccc2c1Cc1cccc(Cc2c3ccccc3cc[n+]2C)c1.[I-].[I-],> 58
4,COc1cc2cc[n+](C)c(Cc3ccccc3Cc3c4cc(OC)c(OC)cc4cc[n+]3C)c2cc1OC.[I-].[I-],> 58
5,C[n+]1ccc2ccccc2c1CCCCCc1c2ccccc2cc[n+]1C.[I-].[I-],> 58
6,COc1cc2cc[n+](C)c(Cc3cccc(Cc4c5c(OC)c(OC)c(OC)cc5cc[n+]4C)c3)c2c(OC)c1OC.[I-].[I-],> 58
7,C[n+]1ccc2ccccc2c1Cc1ccc(Cc2c3ccccc3cc[n+]2C)cc1.[I-].[I-],> 58
8,COc1cc2cc[n+](C)c(CCCc3c4c(OC)c(OC)c(OC)cc4cc[n+]3C)c2c(OC)c1OC.[I-].[I-],> 58

# Other lines, results leading:
row,Activity [%],SMILES
1,> 58,COc1ccc(C[C@H]2c3cc(OC)c(OC)cc3CC[N+]2(C)C)cc1OC.[I-] [LAUDANOSINE METHIODIDE]
2,> 58,COc1cc2cc[n+](C)c(CCCc3c4cc(OC)c(OC)cc4cc[n+]3C)c2cc1OC.[I-].[I-]
3,> 58,C[n+]1ccc2ccccc2c1CCCc1c2ccccc2cc[n+]1C.[I-].[I-]
4,> 58,COc1cc2cc[n+](C)c(Cc3cccc(Cc4c5cc(OC)c(OC)cc5cc[n+]4C)c3)c2cc1OC.[I-].[I-]
5,> 58,COc1cc2cc[n+](C)c(Cc3ccc(Cc4c5c(OC)c(OC)c(OC)cc5cc[n+]4C)cc3)c2c(OC)c1OC.[I-].[I-]
6,> 58,C[n+]1ccc2ccccc2c1Cc1ccccc1Cc1c2ccccc2cc[n+]1C.[I-].[I-]
7,> 58,COc1cc2cc[n+](C)c(Cc3ccccc3Cc3c4c(OC)c(OC)c(OC)cc4cc[n+]3C)c2c(OC)c1OC.[I-].[I-]
8,> 58,Cc1cc(N)c2ccccc2[n+]1CCCCCCCCCC[n+]1c(C)cc(N)c2ccccc21.[Cl-].[Cl-] [DEQUALINIUM CHLORIDE]
9,> 58,COc1cc2cc[n+](C)c(CCCCc3c4c(OC)c(OC)c(OC)cc4cc[n+]3C)c2c(OC)c1OC.[I-].[I-]
10,> 58,COc1cc2cc[n+](C)c(Cc3ccc(Cc4c5cc(OC)c(OC)cc5cc[n+]4C)cc3)c2cc1OC.[I-].[I-]
11,> 58,COc1cc2cc[n+](C)c(CCCCCc3c4cc(OC)c(OC)cc4cc[n+]3C)c2cc1OC.[I-].[I-]

# Target: T1, Small conductance calcium-activated potassium channel
# Assay: Blockade of SK channel in Wistar rat brain assessed as inhibition of apamin-sensitive after-hyperpolarisation
# Procedure, shortened: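 Apamin-sensitive AHP area (mV s) measured as percent reduction, normalized to block by 300 nM apamin; four sweeps averaged. IC50 from Hill equation fit; mean ± SD, n = 3.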
row,SMILES,IC50 [nM]
1,COc1cc2cc[n+](C)c(Cc3ccccc3Cc3c4cc(OC)c(OC)cc4cc[n+]3C)c2cc1OC.[I-].[I-],3800
2,COc1cc2cc[n+](C)c(Cc3cccc(Cc4c5c(OC)c(OC)c(OC)cc5cc[n+]4C)c3)c2c(OC)c1OC.[I-].[I-],2400

# Other lines, results leading:
row,IC50 [nM],SMILES
1,15000,COc1ccc(C[C@H]2c3cc(OC)c(OC)cc3CC[N+]2(C)C)cc1OC.[I-] [LAUDANOSINE METHIODIDE]
2,4100,COc1cc2cc[n+](C)c(Cc3ccccc3Cc3c4c(OC)c(OC)c(OC)cc4cc[n+]3C)c2c(OC)c1OC.[I-].[I-]
3,4400,COc1cc2cc[n+](C)c(CCCCc3c4c(OC)c(OC)c(OC)cc4cc[n+]3C)c2c(OC)c1OC.[I-].[I-]
